Reference: ChEMBL document CHEMBL1126696, “N-(arylalkyl)farnesylamines: new potent squalene synthetase inhibitors” (J Med Chem, 1993)

These compounds were tested against T1, Squalene synthase (Rattus norvegicus, UniProt Q02769) (assay: Inhibitory activity against squalene synthetase in rat liver microsomes).
T1 sequence (Q02769 whole entry): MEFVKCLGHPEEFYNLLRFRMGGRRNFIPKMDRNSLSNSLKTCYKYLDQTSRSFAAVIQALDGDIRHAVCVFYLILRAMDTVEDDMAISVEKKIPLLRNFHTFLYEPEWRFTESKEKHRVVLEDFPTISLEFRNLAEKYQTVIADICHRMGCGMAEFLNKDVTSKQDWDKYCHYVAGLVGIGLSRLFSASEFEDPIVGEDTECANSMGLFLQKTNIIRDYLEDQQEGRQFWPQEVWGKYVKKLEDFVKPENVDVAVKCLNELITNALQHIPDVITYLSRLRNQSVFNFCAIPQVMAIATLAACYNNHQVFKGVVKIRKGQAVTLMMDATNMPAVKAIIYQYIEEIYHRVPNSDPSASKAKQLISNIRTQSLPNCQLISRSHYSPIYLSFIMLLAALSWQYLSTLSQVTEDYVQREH
Parameters: species or system Microsome
Summary of the method: (§1)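 Rat liver microsomes (about 1 mg/mL protein) were prepared in pH 7.4 phosphate buffer with EDTA and stored at -80 °C. Samples were preincubated at 37 °C under nitrogen for 5 min. Final NADPH was 1.2 mM and MgCl2 5 mM. Tritiated farnesyl pyrophosphate started a 10-min reaction at 37 °C under nitrogen. Products were counted by liquid scintillation. Reactions ran in duplicate at several concentrations across at least four independent assays. IC50 was derived by linear regression of the pooled data.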

Row | SMILES | IC50
1 | CC(C)CCCC(C)CCCC(C)CCNCc1cccnc1 (stereo not given) | 7 µM
2 | CC(C)=CCC/C(C)=C/CC/C(C)=C/CNCC(C)CC/C=C(\C)CCC=C(C)C (stereo not given) | 1 µM
3 | CC(C)=CCC/C(C)=C/CC/C(C)=C/CNCc1cccnc1 | 0.05 µM
4 | CC(C)=CCC/C(C)=C/CNCc1cccnc1 | 23 µM
5 | CC(C)=CCC/C(C)=C/CC/C(C)=C/CNCc1ccccc1 | 0.1 µM
6 | CC(C)=CCC/C(C)=C/CC/C(C)=C/CNCc1ccncc1 | 0.1 µM
7 | CCN(C/C=C(\C)CC/C=C(\C)CCC=C(C)C)Cc1cccnc1 | 4.9 µM
8 | CCN(C/C=C(\C)CC/C=C(\C)CCC=C(C)C)C/C=C(\C)CC/C=C(\C)CCC=C(C)C | 182 µM
9 | CC(C)=CCC/C(C)=C/CC/C(C)=C/COCc1cccnc1 | 33 µM
10 | CCNC/C=C(\C)CC/C=C(\C)CCC=C(C)C | 0.6 µM
11 | CC(C)=CCC/C(C)=C/CC/C(C)=C/COC/C=C(\C)CC/C=C(\C)CCC=C(C)C | 828 µM
12 | CC(C)=CCC/C(C)=C/CCC(C)CNCc1cccnc1 (stereo not given) | 23 µM
13 | CC(C)=CCC/C(C)=C/CC/C(C)=C/CNC/C=C(\C)CC/C=C(\C)CCC=C(C)C | 48 µM

What follows are compounds tested against T1, Squalene synthase (assay: Tested for inhibitory activity against squalene synthetase in the presence of inorganic pyrophosphate (PPi)).
Summary of the method: as §1

Row | SMILES | IC50
14 | CC(C)=CCC/C(C)=C/CC/C(C)=C/CNCc1cccnc1 | 4 nM
15 | CC(C)=CCC/C(C)=C/CC/C(C)=C/CNCc1ccccc1 | 10 nM
